Drawing on ChEMBL document CHEMBL1125431, “2-substituted 3-(aminooxy)propanamines as inhibitors of ornithine decarboxylase: synthesis and biological activity” (J Med Chem, 1992), this text covers IC50 for 16 molecules.

In one assay the target is T1, Ornithine decarboxylase (Rattus norvegicus, UniProt P09057).
T1 sequence (P09057 whole entry): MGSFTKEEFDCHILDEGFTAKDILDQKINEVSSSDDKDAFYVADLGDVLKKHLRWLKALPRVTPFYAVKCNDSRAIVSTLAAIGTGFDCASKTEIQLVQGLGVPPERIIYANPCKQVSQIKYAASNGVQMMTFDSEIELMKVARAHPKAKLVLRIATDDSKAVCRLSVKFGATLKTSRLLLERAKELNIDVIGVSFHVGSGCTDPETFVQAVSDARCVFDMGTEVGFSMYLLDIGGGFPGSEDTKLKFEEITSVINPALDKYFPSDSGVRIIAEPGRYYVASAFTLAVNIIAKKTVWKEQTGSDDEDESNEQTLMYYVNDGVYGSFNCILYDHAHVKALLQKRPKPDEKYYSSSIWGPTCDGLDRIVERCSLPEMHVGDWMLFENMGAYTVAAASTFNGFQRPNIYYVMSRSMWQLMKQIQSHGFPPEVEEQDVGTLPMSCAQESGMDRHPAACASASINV
Briefly: Inhibitory activity against Rat liver ornithine decarboxylase (ODC). The method, boiled down:
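Partially purified rat liver ODC. Reaction at 37 °C for up to 1 h in 100 mM Tris-HCl pH 7 with 4 mM EDTA, 4 mM DTT, 0.4 mM pyridoxal phosphate and 0.21 mM L-ornithine spiked with L-[1-¹⁴C]ornithine. Inhibitor, in 10 mM Tris pH 7, added with substrate. Released ¹⁴CO₂ trapped on alkali filter; acid stop; scintillation counting. IC50 by linear regression of log concentration versus % activity (95–5% range).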

Assay [1] concerns T-24. The assay is described as follows: The compound was tested for anti proliferative activity against Human T24 bladder carcinoma cells. The class given is functional, cell-based.
The test system of assay [2] is T-24. Briefly: Inhibitory activity against Human T24 bladder carcinoma cells. The class given is functional, cell-based.

pIC50: −log10 of the molar value.

As for `C=CCNCC(O)CON` (configuration not stated), the pIC50 (usually −log10 of the IC50, conventionally taken in molar units) against Ornithine decarboxylase is 4.68; in the assay with T-24 [1] it was less than 3.64.
With `NCC(Cl)CON` (configuration not stated), the pIC50 is 7.03 on Ornithine decarboxylase and 5.20 in the assay on T-24 [2].
For `NCC(O)CON` (configuration not stated) the same measures were 7.41 and 4.61.
On the same counts, the results for `NCC(F)CNN` (configuration not stated) are 5.48 and 3.79.
On to `Cc1ncc(COP(=O)(O)O)c(/C=N/OCC(O)CN)c1O` (configuration not stated), for which the pIC50 is 4.62 against Ornithine decarboxylase and less than 3.95 in the assay with T-24 [1].
`NCCCON`: the pIC50 was 7.46 on Ornithine decarboxylase and 5.08 in the assay with T-24 [2].
Regarding `CC(C)NCC(O)CON` (configuration not stated), the pIC50 on Ornithine decarboxylase is 4.18; in the assay on T-24 [1] it was less than 4.34.
In the case of `NC[C@@H](O)CON`, the pIC50 against Ornithine decarboxylase is 7.31; in the assay on T-24 [2] it was 4.69.
On the same counts, the results for `CN(C)CC(O)CON` (configuration not stated) are less than 4.30 and less than 4.44.
On the same counts, the results for `CS(=O)(=O)OC(CN)CON` (configuration not stated) are 5.96 and 3.95.
On the same counts, the results for `CNCC(O)CON` (configuration not stated) are 5.72 and less than 4.48.
Turning to `C#CCNCC(O)CON` (configuration not stated), the pIC50 at Ornithine decarboxylase is 5.08; with T-24 [2] it was less than 3.64.
On the same counts, the results for `NC[C@H](O)CON` are 7.48 and 4.79.
For `NOCC(O)CON` the same measures were 3.17 and 3.74.
In the case of `Cc1ncc(COP(=O)(O)O)c(/C=N/OCC(F)CN)c1O` (configuration not stated), the pIC50 on Ornithine decarboxylase was 5.28; in the assay with T-24 [1] it was 6.22.
`NCC(F)CON` (configuration not stated): the pIC50 against Ornithine decarboxylase was 7.85; in the assay on T-24 [2], 5.62.
